# ChEMBL document CHEMBL1255501, “Heteroresistance of Cryptococcus gattii to fluconazole” (2010)
# Activity calls are given as the source filed them. The calls are words filed in the database; no cut-off is given here.
# Key:
# [1] = test system: Cryptococcus gattii species complex; assay: Antimicrobial activity against Cryptococcus gattii serotype B isolate RB-11 assessed as concentration required for heteroresistance; assay type: functional, Cryptococcus bacillisporus
# [2] = test system: Cryptococcus gattii species complex; assay: Antimicrobial activity against Cryptococcus gattii serotype B isolate B4506 assessed as heteroresistant isolates at 2 ug/ml; assay type: functional, Cryptococcus bacillisporus
# Summary of the method: (§1)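 Population analysis: cells suspended in sterile saline at 1 × 10³ to 4 × 10³ CFU/ml and plated on plain YPD agar or YPD agar with various fluconazole concentrations. Plates incubated at 30°C for 72 h. The resistant subpopulation at each concentration is recorded as a percentage of the population.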
# [3] = test system: Cryptococcus gattii species complex; assay: Antimicrobial activity against Cryptococcus gattii serotype C isolate NIH257 assessed as heteroresistant isolates at 2 ug/ml; assay type: functional, Cryptococcus bacillisporus
# Summary of the method: (§2)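 Cell suspensions of 1 × 10^3 to 4 × 10^3 CFU/ml were made in sterile saline and plated on plain YPD agar or YPD agar with various fluconazole concentrations. Plates were incubated at 30°C for 72 h, and the percentage of resistant subpopulation emerging was recorded.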
# [4] = test system: Cryptococcus bacillisporus; assay: Antimicrobial activity against Cryptococcus gattii serotype C isolate NIH191 assessed as heteroresistant isolates at 2 ug/ml; assay type: functional
# Summary of the method: (§3)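 Population analysis: saline cell suspensions (1 × 103 to 4 × 10^3 CFU/ml) plated on plain YPD agar or YPD agar with various fluconazole concentrations; growth recorded after 72 h at 30°C; percentage of resistant subpopulation at each drug level calculated relative to drug-free plate growth.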
# [5] = test system: Cryptococcus gattii species complex; assay: Antimicrobial activity against Cryptococcus gattii serotype C isolate H0058-1-818 assessed as heteroresistant isolates at 2 ug/ml; assay type: functional, Cryptococcus bacillisporus; summary of the method: as §3
# [6] = test system: Cryptococcus gattii species complex; assay: Antimicrobial activity against Cryptococcus gattii serotype B isolate NIH200 assessed as heteroresistant isolates at 4 ug/ml; assay type: functional, Cryptococcus bacillisporus; summary of the method: as §1
# [7] = test system: Cryptococcus gattii species complex; assay: Antimicrobial activity against Cryptococcus gattii serotype B isolate NIH184 assessed as heteroresistant isolates at 4 ug/ml; assay type: functional, Cryptococcus bacillisporus; summary of the method: as §1
# [8] = test system: Cryptococcus gattii species complex; assay: Antimicrobial activity against Cryptococcus gattii serotype B isolate B5765 assessed as heteroresistant isolates at 4 ug/ml; assay type: functional, Cryptococcus bacillisporus; summary of the method: as §1
# [9] = test system: Cryptococcus gattii species complex; assay: Antimicrobial activity against Cryptococcus gattii serotype B isolate RB3 assessed as heteroresistant isolates at 4 ug/ml; assay type: functional, Cryptococcus bacillisporus; summary of the method: as §3
# [10] = test system: Cryptococcus bacillisporus; assay: Antimicrobial activity against Cryptococcus gattii serotype C isolate NIH191 assessed as heteroresistant isolates at 4 ug/ml; assay type: functional; summary of the method: as §3
# [11] = test system: Cryptococcus gattii species complex; assay: Antimicrobial activity against Cryptococcus gattii serotype B isolate RB-14 assessed as concentration required for heteroresistance; assay type: functional, Cryptococcus bacillisporus
# [12] = test system: Cryptococcus gattii species complex; assay: Antimicrobial activity against Cryptococcus gattii serotype B isolate RB-17 assessed as concentration required for heteroresistance; assay type: functional, Cryptococcus bacillisporus
# [13] = test system: Cryptococcus gattii species complex; assay: Antimicrobial activity against Cryptococcus gattii serotype B isolate B5788 assessed as concentration required for heteroresistance; assay type: functional, Cryptococcus bacillisporus
# Summary of the method: (§4)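 Fluconazole spot test: 10-fold serial dilutions of each single-colony-purified strain spotted on YPD agar alone and YPD agar with fluconazole at 4 to 128 μg/ml. The level of heteroresistance to fluconazole (LHF) is the lowest drug concentration at which minor resistant subpopulations emerge within the spot.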
# [14] = test system: Cryptococcus gattii species complex; assay: Antimicrobial activity against Cryptococcus gattii serotype C isolate NIH298 assessed as concentration required for heteroresistance; assay type: functional, Cryptococcus bacillisporus
# Summary of the method: (§5)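 […] on YPD agar at 4 to 128 μg/ml. The lowest drug concentration at which minor resistant subpopulations emerged within the patch was scored as the strain's level of heteroresistance.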
# [15] = test system: Cryptococcus gattii species complex; assay: Antimicrobial activity against Cryptococcus gattii serotype C isolate NIH917 assessed as concentration required for heteroresistance; assay type: functional, Cryptococcus bacillisporus; summary of the method: as §5
# [16] = test system: Cryptococcus gattii species complex; assay: Antimicrobial activity against Cryptococcus gattii serotype C isolate H0058-1-78 assessed as concentration required for heteroresistance; assay type: functional, Cryptococcus bacillisporus
# [17] = test system: Cryptococcus gattii species complex; assay: Antimicrobial activity against Cryptococcus gattii serotype C isolate H0058-1-2023 assessed as concentration required for heteroresistance; assay type: functional, Cryptococcus bacillisporus
# [18] = test system: Cryptococcus gattii species complex; assay: Antimicrobial activity against Cryptococcus gattii serotype C isolate H0058-1-2086 assessed as concentration required for heteroresistance; assay type: functional, Cryptococcus bacillisporus
# [19] = test system: Cryptococcus gattii species complex; assay: Antimicrobial activity against Cryptococcus gattii serotype C isolate H0058-1-818 assessed as concentration required for heteroresistance; assay type: functional, Cryptococcus bacillisporus
# [20] = test system: Cryptococcus gattii species complex; assay: Antimicrobial activity against Cryptococcus gattii serotype B isolate NIH754 assessed as heteroresistant isolates at 2 ug/ml; assay type: functional, Cryptococcus bacillisporus; summary of the method: as §1
# [21] = test system: Cryptococcus gattii species complex; assay: Antimicrobial activity against Cryptococcus gattii serotype B isolate NIH412 assessed as heteroresistant isolates at 2 ug/ml; assay type: functional, Cryptococcus bacillisporus; summary of the method: as §1
# [22] = test system: Cryptococcus gattii species complex; assay: Antimicrobial activity against Cryptococcus gattii serotype B isolate NIH367 assessed as heteroresistant isolates at 2 ug/ml; assay type: functional, Cryptococcus bacillisporus; summary of the method: as §1
# [23] = test system: Cryptococcus gattii species complex; assay: Antimicrobial activity against Cryptococcus gattii serotype B isolate NIH412 assessed as concentration required for heteroresistance; assay type: functional, Cryptococcus bacillisporus; summary of the method: as §4
# [24] = test system: Cryptococcus deuterogattii; assay: Antimicrobial activity against Cryptococcus gattii serotype B isolate NIH444 assessed as concentration required for heteroresistance; assay type: functional, Cryptococcus bacillisporus; summary of the method: as §4
# [25] = test system: Cryptococcus gattii species complex; assay: Antimicrobial activity against Cryptococcus gattii serotype B isolate NIH535 assessed as concentration required for heteroresistance; assay type: functional, Cryptococcus bacillisporus; summary of the method: as §4
# [26] = test system: Cryptococcus gattii species complex; assay: Antimicrobial activity against Cryptococcus gattii serotype B isolate NIH184 assessed as concentration required for heteroresistance; assay type: functional, Cryptococcus bacillisporus; summary of the method: as §4
# [27] = test system: Cryptococcus gattii species complex; assay: Antimicrobial activity against Cryptococcus gattii serotype B isolate NIH771 assessed as concentration required for heteroresistance; assay type: functional, Cryptococcus bacillisporus; summary of the method: as §4
# [28] = test system: Cryptococcus gattii species complex; assay: Antimicrobial activity against Cryptococcus gattii serotype B isolate RB-4 assessed as concentration required for heteroresistance; assay type: functional, Cryptococcus bacillisporus
# [29] = test system: Cryptococcus gattii species complex; assay: Antimicrobial activity against fluconazole-resistant Cryptococcus gattii serotype B isolate RAM15 at 256 ug/ml; assay type: functional, organism-based; conditions: Cryptococcus bacillisporus
# [30] = test system: Cryptococcus gattii species complex; assay: Antimicrobial activity against Cryptococcus gattii serotype B isolate NIH76 assessed as concentration required for heteroresistance; assay type: functional, Cryptococcus bacillisporus; summary of the method: as §4
# [31] = test system: Cryptococcus gattii species complex; assay: Antimicrobial activity against Cryptococcus gattii serotype C isolate H0058-1-1686 assessed as heteroresistant isolates at 16 ug/ml; assay type: functional, Cryptococcus bacillisporus; summary of the method: as §3
# [32] = test system: Cryptococcus gattii species complex; assay: Antimicrobial activity against Cryptococcus gattii serotype B isolate NIH286 assessed as heteroresistant isolates at 32 ug/ml; assay type: functional, Cryptococcus bacillisporus; summary of the method: as §1
# [33] = test system: Cryptococcus gattii species complex; assay: Antimicrobial activity against Cryptococcus gattii serotype B isolate RAM15 assessed as heteroresistant isolates at 32 ug/ml; assay type: functional, Cryptococcus bacillisporus; summary of the method: as §3
# [34] = test system: Cryptococcus gattii species complex; assay: Antimicrobial activity against Cryptococcus gattii serotype C isolate NIH18 assessed as heteroresistant isolates at 32 ug/ml; assay type: functional, Cryptococcus bacillisporus, serotype B isolate  NIH18; summary of the method: as §3
# [35] = test system: Cryptococcus bacillisporus; assay: Antimicrobial activity against Cryptococcus gattii serotype C isolate NIH191 assessed as heteroresistant isolates at 32 ug/ml; assay type: functional; summary of the method: as §3
# [36] = test system: Cryptococcus gattii species complex; assay: Antimicrobial activity against Cryptococcus gattii serotype C isolate H0058-1-818 assessed as heteroresistant isolates at 32 ug/ml; assay type: functional, Cryptococcus bacillisporus; summary of the method: as §3
# [37] = test system: Cryptococcus gattii species complex; assay: Antimicrobial activity against Cryptococcus gattii serotype B isolate NIH198 assessed as heteroresistant isolates at 8 ug/ml; assay type: functional, Cryptococcus bacillisporus; summary of the method: as §1
# [38] = test system: Cryptococcus gattii species complex; assay: Antimicrobial activity against Cryptococcus gattii serotype C isolate NIH113 assessed as heteroresistant isolates at 8 ug/ml; assay type: functional, Cryptococcus bacillisporus; summary of the method: as §3
# [39] = test system: Cryptococcus bacillisporus; assay: Antimicrobial activity against Cryptococcus gattii serotype C isolate NIH191 assessed as heteroresistant isolates at 8 ug/ml; assay type: functional; summary of the method: as §2
# [40] = test system: Cryptococcus gattii species complex; assay: Antimicrobial activity against Cryptococcus gattii serotype C isolate H0058-1-1941 assessed as heteroresistant isolates at 8 ug/ml; assay type: functional, Cryptococcus bacillisporus; summary of the method: as §3
# [41] = test system: Cryptococcus gattii species complex; assay: Antimicrobial activity against Cryptococcus gattii serotype B isolate NIH198 assessed as heteroresistant isolates at 16 ug/ml; assay type: functional, Cryptococcus bacillisporus; summary of the method: as §1
# [42] = test system: Cryptococcus gattii species complex; assay: Antimicrobial activity against Cryptococcus gattii serotype B isolate NIH189 assessed as heteroresistant isolates at 16 ug/ml; assay type: functional, Cryptococcus bacillisporus; summary of the method: as §1
# [43] = test system: Cryptococcus gattii species complex; assay: Antimicrobial activity against Cryptococcus gattii serotype C isolate NIH113 assessed as heteroresistant isolates at 16 ug/ml; assay type: functional, Cryptococcus bacillisporus; summary of the method: as §3
structure (smiles),measurement,setting,value
OC(Cn1cncn1)(Cn1cncn1)c1ccc(F)cc1F [FLUCONAZOLE],Activity,[1],32 µg/mL
same,Activity,[2],100%
same,Activity,[3],100%
same,Activity,[4],100%
same,Activity,[5],100%
same,Activity,[6],0.1%
same,Activity,[7],100%
same,Activity,[8],100%
same,Activity,[9],100%
same,Activity,[10],100%
same,Activity,[11],32 µg/mL
same,Activity,[12],32 µg/mL
same,Activity,[13],8 µg/mL
same,Activity,[14],32 µg/mL
same,Activity,[15],32 µg/mL
same,Activity,[16],32 µg/mL
same,Activity,[17],32 µg/mL
same,Activity,[18],32 µg/mL
same,Activity,[19],32 µg/mL
same,Activity,[20],100%
same,Activity,[21],100%
same,Activity,[22],100%
same,Activity,[23],4 µg/mL
same,Activity,[24],32 µg/mL
same,Activity,[25],4 µg/mL
same,Activity,[26],16 µg/mL
same,Activity,[27],32 µg/mL
same,Activity,[28],32 µg/mL
same,Activity,[29],inactive
same,Activity,[30],32 µg/mL
same,Activity,[31],100%
same,Activity,[32],0.06%
same,Activity,[33],10%
same,Activity,[34],0.44%
same,Activity,[35],20%
same,Activity,[36],16%
same,Activity,[37],100%
same,Activity,[38],100%
same,Activity,[39],100%
same,Activity,[40],100%
same,Activity,[41],1.9%
same,Activity,[42],0.7%
same,Activity,[43],100%
